Five molecules from ChEMBL document CHEMBL1152506, “Characterization and synthetic application of a novel beta1,3-galactosyltransferase from Escherichia coli O55:H7” (Bioorg Med Chem, 2009) can be followed below.

For series [1], the target named is T1, Putative glycosyltransferase (Escherichia coli O55:H7) (UniProt B1B4J9).
T1 sequence (whole entry): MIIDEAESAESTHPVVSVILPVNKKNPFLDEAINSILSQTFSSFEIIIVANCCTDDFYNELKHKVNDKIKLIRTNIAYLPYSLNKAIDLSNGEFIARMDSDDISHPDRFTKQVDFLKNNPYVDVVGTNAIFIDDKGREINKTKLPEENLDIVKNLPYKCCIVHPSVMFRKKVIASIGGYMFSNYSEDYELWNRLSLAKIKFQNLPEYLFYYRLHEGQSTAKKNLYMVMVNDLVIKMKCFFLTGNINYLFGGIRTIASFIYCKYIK
Put plainly: Activity of Escherichia coli O55:H7 glycosyltransferase WbgO relative to GlcNAc. In outline:
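GST-fused WbgO made in E. coli BL21(DE3) and purified on glutathione resin. Assayed in 50 µL of 50 mM HEPES pH 7.0 with 5 mM MnCl2, 0.3 mM UDP-Gal plus UDP-[6-3H]Gal (10,000 cpm), 2 mM acceptor and 4 µg enzyme, 37 °C for 1 h. Control omitted the acceptor. Incorporated 3H was read by liquid scintillation counting and expressed relative to GlcNAc.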

The target in series [2] is T1, Putative glycosyltransferase (Escherichia coli O55:H7). Put plainly: Activity of Escherichia coli O55:H7 glycosyltransferase WbgO. In a few lines: (§1)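 Apparent kinetics for purified GST-WbgO, using the radioactive UDP-[6-3H]Gal transfer assay with scintillation counting. The acceptor (GlcNAc, GalNAc or lacto-N-triose) was varied at 0.1, 0.2, 0.5, 1 and 2 mM with UDP-Gal fixed at 1 mM. UDP-Gal was varied at 0.1–2 mM with 20 mM GlcNAc. Base buffer was HEPES pH 7.0 with 5 mM MnCl2.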

Substrate in series [3]: CC(=O)N[C@@H]1[C@@H](O)[C@H](O)[C@@H](CO)O[C@H]1O
Briefly: (§2) Activity of Escherichia coli O55:H7 glycosyltransferase WbgO by Lineweaver-Burke analysis. In a few lines: as §1

Substrate in series [4]: CC(=O)N[C@H]1[C@H](O[C@H]2[C@@H](O)[C@@H](CO)O[C@@H](O[C@H]3[C@H](O)[C@@H](O)[C@H](O)O[C@@H]3CO)[C@@H]2O)O[C@H](CO)[C@@H](O)[C@@H]1O[C@@H]1O[C@H](CO)[C@H](O)[C@H](O)[C@H]1O
The description is as §2. In outline:
as §1

Substrate in series [5]: CC(=O)N[C@@H]1[C@@H](O)[C@@H](O)[C@@H](CO)O[C@H]1O
The description is as §2. In a few lines:
as §1

Substrate in series [6]: CC(=O)N[C@@H]1[C@@H](O)[C@H](O)[C@@H](CO)O[C@H]1O
Put plainly: (§3) Ratio of Kcat to Km for Escherichia coli O55:H7 glycosyltransferase WbgO by Lineweaver-Burke analysis. In a few lines: as §1

Substrate in series [7]: CC(=O)N[C@H]1[C@H](O[C@H]2[C@@H](O)[C@@H](CO)O[C@@H](O[C@H]3[C@H](O)[C@@H](O)[C@H](O)O[C@@H]3CO)[C@@H]2O)O[C@H](CO)[C@@H](O)[C@@H]1O[C@@H]1O[C@H](CO)[C@H](O)[C@H](O)[C@H]1O
The description is as §3. In outline:
as §1

Substrate in series [8]: CC(=O)N[C@@H]1[C@@H](O)[C@@H](O)[C@@H](CO)O[C@H]1O
The series is described as §3. In a few lines: as §1

Calls of active or inactive are those of the source. The rule behind the calls is not given here.

For `CC(=O)N[C@H]1[C@H](Oc2ccc([N+](=O)[O-])cc2)O[C@H](CO)[C@@H](O)[C@@H]1O`, the Activity in series [1] was found to be 73%.
For the molecule `CC(=O)N[C@H]1[C@H](O[C@H]2[C@@H](O)[C@@H](CO)O[C@@H](O[C@H]3[C@H](O)[C@@H](O)[C@H](O)O[C@@H]3CO)[C@@H]2O)O[C@H](CO)[C@H](O)[C@@H]1O`, the Activity in series [1] came to 16%.
`CC(=O)N[C@@H]1[C@@H](O)[C@@H](O)[C@@H](CO)O[C@H]1O`: the result in series [2] was Active. Besides, the Activity in series [1] was 43%.
In the same order, the values of `CC(=O)N[C@@H]1[C@@H](O)[C@H](O)[C@@H](CO)O[C@H]1O` are “Active” and 100%.

B1: Putative glycosyltransferase (Escherichia coli O55:H7), B1B4J9 (protein)
chain: T1 sequence (whole entry)
One may read the Km as the substrate concentration at which the rate is half of its maximum. As a reminder, the Vmax is the top rate of the reaction or transport when substrate is in excess. As a reminder, the kcat is the number of substrate molecules converted per active site and unit of time at saturation. What is called kcat/Km is the second-order rate constant that governs catalysis at low substrate concentration. As for B1, the figures for the Michaelis constant (Km) in series [3], in series [4] and in series [5] were 323 µM, 55 µM and 327 µM, respectively. Moreover, the Vmax turned out to be 179 pmol/min in series [3], 176 pmol/min in series [4] and 120 pmol/min in series [5]. For the same molecule, the turnover number (kcat) in series [3] was 2.55 min⁻¹; in series [4], 2.5 min⁻¹; in series [5], 1.71 min⁻¹. In addition, the results for the specificity constant (kcat/Km) in series [6], in series [7] and in series [8] were 7.89 mM⁻¹ min⁻¹, 16.7 mM⁻¹ min⁻¹ and 5.23 mM⁻¹ min⁻¹, respectively.
